Here are results for five molecules from ChEMBL document CHEMBL2010658, “Caspase-1 and -3 inhibiting drimane sesquiterpenoids from the extremophilic fungus Penicillium solitum” (J Nat Prod, 2012).

The source made the active and inactive calls. No cut-off for these calls is given here.

As usually defined, the IC25 is the concentration at which the effect reaches the 25% level. The low end stands for greater potency, the high end for weaker potency. One may read the IC50 as the concentration that inhibits the measured activity by half. A lower IC50 goes with greater potency.

One assay has as its target T1, Caspase-3 (Homo sapiens) (UniProt P42574).
T1 sequence (whole entry): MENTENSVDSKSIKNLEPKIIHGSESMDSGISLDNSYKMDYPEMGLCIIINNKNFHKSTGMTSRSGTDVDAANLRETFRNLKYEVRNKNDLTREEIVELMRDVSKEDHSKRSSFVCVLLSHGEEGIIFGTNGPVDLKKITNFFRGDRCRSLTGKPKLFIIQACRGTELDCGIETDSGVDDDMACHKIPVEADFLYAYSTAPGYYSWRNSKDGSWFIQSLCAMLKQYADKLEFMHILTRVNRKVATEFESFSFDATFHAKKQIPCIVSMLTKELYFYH
Kind of assay: (§1) Inhibition of caspase 3 by signal transduction fluorometric assay. The method in brief: (§2)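 Fluorometric enzyme inhibition assays. Reference inhibitors were Ac-YVAD-CHO for caspase-1, Ac-DEVD-CHO for caspase-3, and NNGH for MMP-3.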

For another assay, the target named is T2, Caspase-3 (Homo sapiens, UniProt P42574).
T2 sequence (P42574 whole entry): T1 sequence (whole entry)
The description is as §1. The method in brief: as §2

The next assay deals with T3, Caspase-1 (Homo sapiens, UniProt P29466).
T3 sequence (P29466 whole entry): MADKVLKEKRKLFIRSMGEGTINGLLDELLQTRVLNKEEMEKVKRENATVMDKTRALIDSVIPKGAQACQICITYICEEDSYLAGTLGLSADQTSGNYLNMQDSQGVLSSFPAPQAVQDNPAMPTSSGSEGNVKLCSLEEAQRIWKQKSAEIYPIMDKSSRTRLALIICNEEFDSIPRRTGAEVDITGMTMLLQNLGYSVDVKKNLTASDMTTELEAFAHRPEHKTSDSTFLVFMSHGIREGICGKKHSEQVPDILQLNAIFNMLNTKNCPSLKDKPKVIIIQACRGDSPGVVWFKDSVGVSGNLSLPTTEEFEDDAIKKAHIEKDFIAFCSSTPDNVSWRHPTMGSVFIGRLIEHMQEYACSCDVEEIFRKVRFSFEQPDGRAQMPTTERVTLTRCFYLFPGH
The experiment in a line: (§3) Inhibition of caspase 1 by signal transduction fluorometric assay. The method in brief: as §2

A further assay relates to THP-1. Kind of assay: Antiinflammatory activity in human THP1 cells assessed as inhibition of titanium dioxide nanowires/LPS-induced IL-1beta production at 1 to 100 uM after 24 hrs by ELISA. In kind it is functional, cell-based. The method in brief:
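PMA-differentiated THP-1 cells (1 μg/mL PMA, 24 h beforehand), grown in RPMI with 10% FBS, 0.05 mM 2-mercaptoethanol and pyruvate. Cells were scraped, pelleted, and resuspended at 1.0 × 10⁶ cells/mL. They were exposed to compound at 1, 10 and 100 μM plus LPS (20 ng/mL) and TiO₂ nanowires (100 μg/mL) for 24 h at 37 °C. IL-1β was measured by ELISA and viability by MTS (490 nm).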
A general note: An ELISA detects its analyte on a solid surface through an enzyme-linked reagent.

The next assay deals with T4, Caspase-1 (Homo sapiens) (UniProt P29466).
T4 sequence (whole entry): T3 sequence (P29466 whole entry)
The assay is described as §3. The method in brief: as §2

For assay [1], the target named is Stromelysin-1 (Homo sapiens) (UniProt P08254). Kind of assay: Inhibition of MMP3 by signal transduction fluorometric assay. The method in brief:
as §2

Chain of Stromelysin-1 (Homo sapiens) (P08254 100-477 limits assumed): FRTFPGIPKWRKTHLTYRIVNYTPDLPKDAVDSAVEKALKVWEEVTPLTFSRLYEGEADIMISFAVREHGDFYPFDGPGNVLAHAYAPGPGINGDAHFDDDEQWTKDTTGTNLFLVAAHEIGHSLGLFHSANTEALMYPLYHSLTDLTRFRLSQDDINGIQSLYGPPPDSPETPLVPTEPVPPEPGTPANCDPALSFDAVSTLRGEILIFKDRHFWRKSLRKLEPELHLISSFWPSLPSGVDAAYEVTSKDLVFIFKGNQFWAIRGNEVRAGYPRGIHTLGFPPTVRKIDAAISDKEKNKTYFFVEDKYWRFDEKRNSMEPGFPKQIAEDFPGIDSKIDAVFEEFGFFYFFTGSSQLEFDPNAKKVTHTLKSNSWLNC

`CC(=O)N[C@H](C(=O)O[C@H]1CCC(C)(C)[C@@H]2CC=C3C(=O)OC[C@@H]3[C@@]12C)C(C)C` (relative stereo) registered an IC25 against Caspase-3 (Homo sapiens) of 15 µM. Besides, the IC50 on Caspase-3 is 200 µM; against Caspase-1 it was 100 µM. For the same molecule, the inhibition result in the assay on THP-1 is “Active”.
For `CCCCCCCCCC[C@H](C(=O)OC)[C@@](O)(CCC(=O)OC)C(=O)OC`, the inhibition entry (at Caspase-3 (Homo sapiens); on Caspase-1 (Homo sapiens); in assay [1]) was “inactive” throughout.
Take `C=CCCCCCCCC[C@H](C(=O)OC)[C@@](O)(CCC(=O)OC)C(=O)OC`: the inhibition entry (at Caspase-3 (Homo sapiens); at Caspase-1 (Homo sapiens); in assay [1]) was “inactive” in each case.
In the case of `CC(=O)N[C@H](C(=O)O[C@H]1CCC(C)(C)[C@@H]2CC=C3C(=O)OC[C@]3(O)[C@@]12C)C(C)C` (relative stereo), the IC25 against Caspase-3 (Homo sapiens) is 10 µM. Besides, the IC50 on Caspase-3 was determined as 50 µM; on Caspase-1, 90 µM. Besides, the inhibition result in the assay on THP-1 is “Active”.
In the case of `CCCCCCCCCC[C@H](C(=O)OC)[C@]1(C(=O)OC)CCC(=O)O1`, the inhibition entry (at Caspase-3 (Homo sapiens); on Caspase-1 (Homo sapiens); in assay [1]) was “inactive” each time.
